In ChEMBL document CHEMBL1914401, “Aminothiazoles as γ-secretase modulators” (Bioorg Med Chem Lett, 2011):
Calls of active or inactive are those of the source. No cut-off for these calls is given here.

Experiments:
Cytochrome P450 2D6 = Cytochrome P450 2D6 (Homo sapiens, UniProt P10635); assay: Inhibition of CYP2D6; assay type: ADME
Cytochrome P450 3A4 = Cytochrome P450 3A4 (Homo sapiens, UniProt P08684); assay: Inhibition of CYP3A4; assay type: ADME
Gamma-secretase [1] = assay: Inhibition of gamma secretase in human H4 cells overexpressing human APP assessed as reduction in amyloid beta-42 secretion after 22 hrs; assay type: cell-based
How it was run: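 Human neuroglioma H4 cells overexpressing human APP were seeded at 30,000 cells/well in IMDM with 10% FCS and […] hygromycin B, then held 2 h at 37 °C, 5% CO2. Test agents were given as a ten-point 1:1 serial dilution in IMDM without FCS, with final Me2SO 0.4%, for 22 h. Secreted Aβ42 in the supernatant was measured by bead ECL sandwich (biotin-6E10 capture, ruthenylated BAP15 detection, 3 h RT). IC50 was taken from the dose-response curve.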

Mus musculus [2] = assay: Antialzheimer activity in transgenic mouse overexpressing APP Swedish FAD mutant assessed as reduction in amyloid beta-42 level in brain at 150 mg/kg, po after 4 hrs; assay type: functional; set-up: scale not given: the % may be the effect or the level left
How it was run: (§1)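 Transgenic mice about 3 months old, overexpressing APP-Swe under the mouse Thy-1 promoter, were dosed orally. Brains were taken 4 h later and homogenized in 1% DEA. Brain Aβ42 was quantified by LP ECL, and brain compound exposure was measured by LC–MS/MS.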

Mus musculus [3] = assay: Antialzheimer activity in transgenic mouse overexpressing APP Swedish FAD mutant assessed as reduction in amyloid beta-42 level in brain at 150 mg/kg, po after 7 hrs; assay type: functional; set-up: scale not given: the % may be the effect or the level left
How it was run: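 Oral dosing was given to APP-Swe transgenic mice (Thy-1 promoter) about 3 months old. Brain homogenates in 1% DEA were analysed by LP ECL for Aβ42.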

[4] = Fraction unbound in transgenic mouse overexpressing APP Swedish FAD mutant; assay type: ADME, organism-based; conditions: in vivo
Mus musculus [5] = assay: Antialzheimer activity in transgenic mouse overexpressing APP Swedish FAD mutant assessed as reduction in amyloid beta-42 level in brain at 100 mg/kg, po; assay type: functional; how it was run: as §1
Mus musculus [6] = assay: Antialzheimer activity in transgenic mouse overexpressing APP Swedish FAD mutant assessed as reduction in amyloid beta-42 level in brain at 100 mg/kg, po after 4 hrs; assay type: functional, organism-based; set-up: dose 100 mg/kg; how it was run: as §1
[7] = Ratio of drug level in brain to plasma in transgenic mouse overexpressing APP Swedish FAD mutant at 7.2 mg/kg, po and 0.7 mg/kg, iv; assay type: ADME, organism-based; conditions: read-out: BPR
How it was run: (§2)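 Mouse pharmacokinetics used an iv dose of 0.7 mg/kg and a po dose of 7.2 mg/kg. Compound levels in plasma and brain were determined by LC–MS/MS over 0–24 h.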

Mus musculus [8] = assay: Antialzheimer activity in po dosed transgenic mouse overexpressing APP Swedish FAD mutant assessed as reduction in amyloid beta-42 level in brain measured after 4 hrs; assay type: functional; how it was run: as §1
[9] = Volume of distribution at steady state in transgenic mouse overexpressing APP Swedish FAD mutant at 7.2 mg/kg, po and 0.7 mg/kg, iv; assay type: ADME, organism-based; conditions: in vivo, read-out: Vdss; how it was run: as §2
[10] = Half life in transgenic mouse overexpressing APP Swedish FAD mutant at 7.2 mg/kg, po and 0.7 mg/kg, iv; assay type: ADME, organism-based; conditions: in vivo; how it was run: as §2
[11] = Plasma clearance in transgenic mouse overexpressing APP Swedish FAD mutant at 7.2 mg/kg, po and 0.7 mg/kg, iv; assay type: ADME, organism-based; how it was run: as §2
Mus musculus [12] = assay: Antialzheimer activity in transgenic mouse overexpressing APP Swedish FAD mutant assessed as reduction in amyloid beta-42 level in brain at 30 mg/kg, po; assay type: functional, organism-based; set-up: dose 30 mg/kg; how it was run: as §1
[13] = Oral bioavailability in transgenic mouse overexpressing APP Swedish FAD mutant at 7.2 mg/kg; assay type: ADME, organism-based; conditions: in vivo; how it was run: as §2
[14] = Inhibition of gamma secretase in rat primary neurons assessed as reduction in amyloid beta-42 secretion
[15] = Modulation of gamma secretase in cell-based assay assessed as change in notch protein level up to 25 uM
Gamma-secretase [16] = assay: Inhibition of gamma secretase in human H4 cells overexpressing human APP assessed as reduction in amyloid beta-40 secretion after 22 hrs; assay type: cell-based
How it was run: (§3)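 Human H4 neuroglioma cells overexpressing human APP were plated at 30,000 cells/well in IMDM with 10% FCS and […] hygromycin B, and incubated 2 h at 37 °C, 5% CO2. Compounds were added as a ten-point 1:1 serial dilution series in FCS-free IMDM, with final Me2SO 0.4%, for 22 h at 37 °C. The culture supernatant was then assayed.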

Gamma-secretase [17] = assay: Modulation of gamma secretase in human H4 cells overexpressing human APP assessed as increase in amyloid beta-38 secretion after 22 hrs; assay type: cell-based; how it was run: as §3
[18] = biological target: Inosine-5'-monophosphate dehydrogenase 2 (Homo sapiens, UniProt P12268); assay: Inhibition of IMPDH2
[19] = biological target: Gamma-secretase (Homo sapiens) (UniProt Q96BI3+Q9NZ42+Q8WW43+P49768+Q92542+P49810); assay: Modulation of gamma secretase in human H4 cells overexpressing human APP assessed as effect on total amyloid beta up to 20 uM after 22 hrs; assay type: cell-based; how it was run: as §3

Chain of Cytochrome P450 3A4 (P08684 whole entry): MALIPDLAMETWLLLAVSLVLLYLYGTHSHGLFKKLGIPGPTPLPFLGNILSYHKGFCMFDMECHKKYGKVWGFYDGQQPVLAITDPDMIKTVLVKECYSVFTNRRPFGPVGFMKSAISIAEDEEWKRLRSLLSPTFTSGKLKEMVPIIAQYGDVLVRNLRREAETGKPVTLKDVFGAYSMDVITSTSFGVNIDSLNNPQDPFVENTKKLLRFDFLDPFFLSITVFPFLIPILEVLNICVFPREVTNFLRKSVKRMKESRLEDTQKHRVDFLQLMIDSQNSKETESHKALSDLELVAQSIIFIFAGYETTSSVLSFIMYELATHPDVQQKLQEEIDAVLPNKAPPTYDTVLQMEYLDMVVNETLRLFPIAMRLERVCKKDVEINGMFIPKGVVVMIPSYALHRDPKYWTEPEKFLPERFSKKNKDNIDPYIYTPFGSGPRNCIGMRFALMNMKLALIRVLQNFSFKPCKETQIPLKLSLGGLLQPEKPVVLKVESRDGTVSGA
Chain of Cytochrome P450 2D6 (P10635 whole entry): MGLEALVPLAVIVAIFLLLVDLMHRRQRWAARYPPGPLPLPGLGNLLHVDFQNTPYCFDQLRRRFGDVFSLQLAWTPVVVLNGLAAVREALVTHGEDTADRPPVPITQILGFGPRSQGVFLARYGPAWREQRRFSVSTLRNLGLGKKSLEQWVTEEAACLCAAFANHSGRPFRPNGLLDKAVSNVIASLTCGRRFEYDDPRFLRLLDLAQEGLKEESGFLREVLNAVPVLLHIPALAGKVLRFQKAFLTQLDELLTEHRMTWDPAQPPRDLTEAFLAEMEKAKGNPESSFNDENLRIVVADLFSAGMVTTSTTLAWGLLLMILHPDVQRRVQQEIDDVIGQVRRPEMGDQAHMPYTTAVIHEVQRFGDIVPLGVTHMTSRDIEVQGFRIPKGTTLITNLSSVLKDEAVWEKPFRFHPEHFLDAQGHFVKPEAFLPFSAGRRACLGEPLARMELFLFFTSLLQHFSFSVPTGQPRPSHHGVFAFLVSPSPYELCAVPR

SMILES	IC50 (Cytochrome P450 2D6)	IC50 (Gamma-secretase [1])	further results
COc1ccc(Br)cc1-c1csc(Nc2ccc(-n3cnc(C)c3)cc2)n1	< 500 nM	880 nM	IC50 (Cytochrome P450 3A4): 1200 nM
COc1cc(Nc2nc(C)c(Cc3cccc(Cl)c3)s2)ccc1-n1cnc(C)c1	< 500 nM	214 nM	Activity (Mus musculus [2]): 47%; Activity (Mus musculus [3]): 22%; Fu [4]: < 0.1%
c1ccc(C2CCCc3sc(Nc4ccc(-c5ccnnc5)cc4)nc32)cc1 (stereo not drawn)	< 500 nM	376 nM	–
Cc1ncc(C)c(-c2ccc(Nc3nc4c(s3)CCCC4c3ccccc3)cc2)n1 (stereo not drawn)	< 500 nM	2870 nM	–
c1ccc(C2CCCc3sc(Nc4ccc(-c5ccncc5)cc4)nc32)cc1 (stereo not drawn)	< 500 nM	319 nM	Activity (Mus musculus [5]): inactive
c1ccc(C2CCCc3sc(Nc4ccc(-n5cncn5)cc4)nc32)cc1 (stereo not drawn)	< 500 nM	5550 nM	–
COc1ccc(Br)cc1-c1csc(Nc2ccc(-n3ccnc3)c(OC)c2)n1	< 500 nM	789 nM	IC50 (Cytochrome P450 3A4): < 200 nM
COc1cc(Nc2nc(C(C)(C)c3ccc(Cl)cc3)cs2)ccc1-n1cnc(C)c1	< 500 nM	136 nM	–
Cc1cn(-c2ccc(Nc3nc4c(s3)CCCC4c3ccccc3)cc2C#N)cn1 (stereo not drawn)	< 200 nM	123 nM	–
COc1cc(N(Cc2ccccc2)c2nc(C)c(Cc3ccc(Cl)cc3)s2)ccc1-n1cnc(C)c1	< 500 nM	> 40000 nM	–
COc1cc(Nc2nc3c(s2)CCCC3c2ccccc2)ccc1-c1cnc(C)o1 (stereo not drawn)	< 500 nM	86 nM	Activity (Mus musculus [5]): 47%
COc1cc(Nc2nc3c(s2)CCCC3c2ccccc2)ccc1-c1cnn(C)c1 (stereo not drawn)	< 500 nM	244 nM	Activity (Mus musculus [6]): inactive
COc1cc(Nc2nc3c(s2)CCCC3c2ccccc2)ccc1-c1nnc(C)o1 (stereo not drawn)	< 500 nM	999 nM	–
COc1cc(Nc2nc3c(s2)CCCC3c2ccccc2)ccc1-n1cnc(C)c1 (stereo not drawn)	< 200 nM	44 nM	Kp [7]: 0.4; ED50 (Mus musculus [8]): 40 mg/kg; Vd [9]: 4.6 L/kg; half-life [10]: 2.5 h; clearance [11]: 18.3 mL/min/kg; Activity (Mus musculus [12]): Active; bioavailability [13]: 25%
COc1cc(Nc2nc3c(s2)CCCC3c2ccccc2)ccc1-c1sc(C)nc1C (stereo not drawn)	< 500 nM	212 nM	–
Cc1cc(-c2ccc(Nc3nc4c(s3)CCCC4c3ccccc3)cc2)nc(C)n1 (stereo not drawn)	< 500 nM	483 nM	–
COc1cc(/C=C2\CCCN([C@@H](C)c3ccc(F)cc3)C2=O)ccc1-n1cnc(C)c1	–	–	IC50 [14]: 42 nM

SMILES	IC50 (Cytochrome P450 2D6)	IC50 (Gamma-secretase [1])	further results
Cc1nc(C)c(-c2ccc(Nc3nc4c(s3)CCCC4c3ccccc3)cc2)o1 (stereo not drawn)	< 500 nM	127 nM	–
Cc1ncc(-c2ccc(Nc3nc4c(s3)CCCC4c3ccccc3)cc2)o1 (stereo not drawn)	< 500 nM	133 nM	–
COc1cc(Nc2nc(C)c(Cc3cccc(Cl)c3)s2)ccc1-c1cnco1	< 500 nM	815 nM	Activity [15]: inactive; IC50 (Gamma-secretase [16]): 3700 nM; EC50 (Gamma-secretase [17]): 1500 nM; IC50 [18]: 400 nM; Activity [19]: inactive
Cc1nsc(-c2ccc(Nc3nc4c(s3)CCCC4c3ccccc3)cc2)n1 (stereo not drawn)	< 500 nM	651 nM	–
COc1cc(Nc2nc3c(s2)CCCC3c2ccccc2)ccc1-c1nc(C)no1 (stereo not drawn)	< 500 nM	3430 nM	–
COc1cc(Nc2nc3c(s2)CCCC3c2ccccc2)ccc1-c1cnc(C)s1 (stereo not drawn)	< 500 nM	252 nM	Activity (Mus musculus [5]): inactive
COc1cc(Nc2nc3c(s2)CCCC3c2ccccc2)ccc1C#N (stereo not drawn)	< 500 nM	3360 nM	–
Cc1cn(-c2ccc(Nc3nc4c(s3)CCCC4c3ccccc3)cc2)cn1 (stereo not drawn)	< 500 nM	133 nM	–
Cc1cn(-c2ccc(Nc3nc4c(s3)CCCC4c3ccccc3)cc2C(F)(F)F)cn1 (stereo not drawn)	< 500 nM	> 1250 nM	–
COc1cc(Nc2ncc(C(O)c3ccc(Cl)cc3)s2)ccc1-n1cnc(C)c1 (stereo not drawn)	< 500 nM	339 nM	–
Cc1cn(-c2ccc(Nc3nc4c(s3)CCCC4c3ccccc3)cc2Cl)cn1 (stereo not drawn)	< 200 nM	675 nM	–
Cc1cn(-c2ccc(Nc3nc4c(s3)CCCC4c3ccccc3)cc2F)cn1 (stereo not drawn)	< 500 nM	52 nM	–
COc1ccc(Br)cc1-c1csc(Nc2ccc(-n3cnc(C)c3)c(OC)c2)n1	< 500 nM	898 nM	IC50 (Cytochrome P450 3A4): 2200 nM
Cc1cn(-c2ccc(Nc3nc4c(s3)CCCC4c3ccccc3)cc2C)cn1 (stereo not drawn)	< 500 nM	733 nM	–
COc1ccc(Br)cc1-c1csc(Nc2ccc(-n3ccnc3)cc2)n1	< 500 nM	> 5000 nM	IC50 (Cytochrome P450 3A4): < 200 nM
Cc1cn(-c2ccc(Nc3nc4c(s3)CCCC4c3ccccc3)cc2O)cn1 (stereo not drawn)	< 500 nM	209 nM	–
